# Assay results as given in ChEMBL document CHEMBL2150894, “Synthesis and anti-staphylococcal activity of new 4-diazopyrazole derivatives” (2012).
# Active and inactive are the calls of the source. The rule behind the calls is not given here.
# Legend:
# Type in all cases: functional
# Staphylococcus aureus [1] = assay: Antibacterial activity against Staphylococcus aureus ATCC 29213
# How it was run: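 Broth microdilution: twofold serial dilutions of compound (range 50 to 0.001) in Mueller Hinton broth, each well inoculated with bacterial suspension from a 24 h culture containing ~10⁶ cfu/mL. Incubated 37 °C for 24 h.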
# Staphylococcus aureus [2] = assay: Antibacterial activity against methicillin-resistant Staphylococcus aureus ATCC 43866
# [3] = test system: Staphylococcus epidermidis; assay: Antibacterial activity against Staphylococcus epidermidis RP62A
# Staphylococcus aureus [4] = assay: Antibacterial activity against Staphylococcus aureus ATCC 29213 assessed as inhibition of biofilm formation at 25 ug/mL
# Staphylococcus aureus [5] = assay: Antibacterial activity against methicillin-resistant Staphylococcus aureus ATCC 43866 assessed as inhibition of biofilm formation at 25 ug/mL
# [6] = test system: Staphylococcus epidermidis; assay: Antibacterial activity against Staphylococcus epidermidis RP62A assessed as inhibition of biofilm formation at 25 ug/mL
# Staphylococcus aureus [7] = assay: Antibacterial activity against methicillin-resistant Staphylococcus aureus clinical isolate
# [8] = test system: Staphylococcus epidermidis; assay: Antibacterial activity against Staphylococcus epidermidis RP62A assessed as inhibition of biofilm formation
# Staphylococcus aureus [9] = assay: Antibacterial activity against Staphylococcus aureus ATCC 29213 after 24 hrs by broth microdilution method; conditions: ATCC 29213, 24 h
# How it was run: (§1)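 Broth microdilution in Mueller Hinton broth with twofold serial dilutions spanning 50 to 0.001. Each well received inoculum from a 24 h culture containing about 10⁶ cfu mL⁻¹, then incubated at 37 °C for 24 h. MIC was the lowest concentration whose OD570 matched the broth-only negative control. Veterinary isolates came from milk and food samples (IZS Sicily collection).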
# Staphylococcus aureus [10] = assay: Antibacterial activity against Staphylococcus aureus ATCC 25923 after 24 hrs by broth microdilution method; conditions: ATCC 25923, 24 h; how it was run: as §1
# Staphylococcus aureus [11] = assay: Antibacterial activity against Staphylococcus aureus ATCC 6538 after 24 hrs by broth microdilution method; conditions: ATCC 6538, 24 h; how it was run: as §1
# Staphylococcus aureus [12] = assay: Antibacterial activity against Staphylococcus aureus isolate 722 obtained from veterinary sample after 24 hrs by broth microdilution method; conditions: isolate 722, 24 h; how it was run: as §1
# Staphylococcus aureus [13] = assay: Antibacterial activity against Staphylococcus aureus isolate 708 obtained from veterinary sample after 24 hrs by broth microdilution method; conditions: isolate 708, 24 h; how it was run: as §1
# Staphylococcus aureus [14] = assay: Antibacterial activity against Staphylococcus aureus isolate 100 obtained from veterinary sample after 24 hrs by broth microdilution method; conditions: isolate 100, 24 h; how it was run: as §1
# Staphylococcus aureus [15] = assay: Antibacterial activity against Staphylococcus aureus isolate 723 obtained from veterinary sample after 24 hrs by broth microdilution method; conditions: isolate 723, 24 h; how it was run: as §1
# Staphylococcus aureus [16] = assay: Antibacterial activity against Staphylococcus aureus isolate 357 obtained from veterinary sample after 24 hrs by broth microdilution method; conditions: isolate 357, 24 h; how it was run: as §1
# Staphylococcus aureus [17] = assay: Antibacterial activity against Staphylococcus aureus isolate 712 obtained from veterinary sample after 24 hrs by broth microdilution method; conditions: isolate 712, 24 h; how it was run: as §1
# Staphylococcus aureus [18] = assay: Antibacterial activity against Staphylococcus aureus ATCC 29213 assessed as inhibition of biofilm formation at 3.1 ug/mL
# Staphylococcus aureus [19] = assay: Antibacterial activity against Staphylococcus aureus ATCC 25923 assessed as inhibition of biofilm formation at 3.1 ug/mL
# Staphylococcus aureus [20] = assay: Antibacterial activity against Staphylococcus aureus isolate 708 obtained from veterinary sample assessed as inhibition of biofilm formation at 3.1 ug/mL
# Staphylococcus aureus [21] = assay: Antibacterial activity against Staphylococcus aureus ATCC 29213 by NCCLS method
SMILES,MIC (Staphylococcus aureus [9]),MIC (Staphylococcus aureus [10]),MIC (Staphylococcus aureus [11]),MIC (Staphylococcus aureus [12]),MIC (Staphylococcus aureus [13]),MIC (Staphylococcus aureus [14]),MIC (Staphylococcus aureus [15]),MIC (Staphylococcus aureus [16]),MIC (Staphylococcus aureus [17]),further results
Cc1nn(C)c([N-]C(=O)c2ccc([N+](=O)[O-])cc2)c1[N+]#N,–,–,–,–,–,–,–,–,–,MIC (Staphylococcus aureus [1]): 1.5 µg/mL; MIC (Staphylococcus aureus [2]): 1.5 µg/mL; MIC [3]: 1.5 µg/mL; inhibition at 25 µg/mL (Staphylococcus aureus [4]): 69.7%; inhibition at 25 µg/mL (Staphylococcus aureus [5]): 69.7%; inhibition at 25 µg/mL [6]: 69.7%; MIC (Staphylococcus aureus [7]): 2 µg/mL
Cc1nn(C)c([N-]C(=O)c2ccc(Cl)cc2Cl)c1[N+]#N,–,–,–,–,–,–,–,–,–,MIC (Staphylococcus aureus [1]): 1.5 µg/mL; MIC (Staphylococcus aureus [2]): 1.5 µg/mL; MIC [3]: 1.5 µg/mL; inhibition [8]: Active; MIC (Staphylococcus aureus [7]): 2 µg/mL
Cc1nn(C)c([N-]C(=O)Nc2ccc(OCc3ccccc3)cc2[N+](=O)[O-])c1[N+]#N,> 50 µg/mL,> 50 µg/mL,> 50 µg/mL,> 50 µg/mL,> 50 µg/mL,> 50 µg/mL,> 50 µg/mL,> 50 µg/mL,> 50 µg/mL,–
Cc1nn(C)c([N-]C(=O)c2ccc(Cl)cc2)c1[N+]#N,–,–,–,–,–,–,–,–,–,MIC (Staphylococcus aureus [1]): 1.5 µg/mL; MIC (Staphylococcus aureus [2]): 1.5 µg/mL; MIC [3]: 1.5 µg/mL; inhibition at 25 µg/mL (Staphylococcus aureus [4]): 69.7%; inhibition at 25 µg/mL (Staphylococcus aureus [5]): 69.7%; inhibition at 25 µg/mL [6]: 69.7%; MIC (Staphylococcus aureus [7]): 2 µg/mL
CCCCOc1ccc(NC(=O)[N-]c2c([N+]#N)c(C)nn2C)c([N+](=O)[O-])c1,> 50 µg/mL,> 50 µg/mL,> 50 µg/mL,> 50 µg/mL,> 50 µg/mL,> 50 µg/mL,> 50 µg/mL,> 50 µg/mL,> 50 µg/mL,–
Cc1nn(C)c([N-]C(=O)Nc2ccc(Cl)c(Cl)c2)c1[N+]#N,6.2 µg/mL,6.2 µg/mL,6.2 µg/mL,3.1 µg/mL,6.2 µg/mL,3.1 µg/mL,3.1 µg/mL,6.2 µg/mL,25 µg/mL,–
Cc1nn(C)c([N-]C(=O)Nc2ccccc2)c1[N+]#N,12.5 µg/mL,12.5 µg/mL,12.5 µg/mL,25 µg/mL,25 µg/mL,12.5 µg/mL,6.2 µg/mL,6.2 µg/mL,50 µg/mL,–
CO[C@H]1/C=C/O[C@@]2(C)Oc3c(C)c(O)c4c(O)c(c(/C=N/N5CCN(C)CC5)c(O)c4c3C2=O)NC(=O)/C(C)=C\C=C\[C@H](C)[C@H](O)[C@@H](C)[C@@H](O)[C@@H](C)[C@H](OC(C)=O)[C@@H]1C [RIFAMPIN],0.015 µg/mL,0.015 µg/mL,0.015 µg/mL,0.6 µg/mL,0.07 µg/mL,0.07 µg/mL,1.25 µg/mL,0.015 µg/mL,0.3 µg/mL,MIC (Staphylococcus aureus [21]): 8 ng/mL

# Continued, in another order:
MIC (Staphylococcus aureus [9]),MIC (Staphylococcus aureus [10]),MIC (Staphylococcus aureus [11]),MIC (Staphylococcus aureus [12]),MIC (Staphylococcus aureus [13]),MIC (Staphylococcus aureus [14]),MIC (Staphylococcus aureus [15]),MIC (Staphylococcus aureus [16]),MIC (Staphylococcus aureus [17]),SMILES,further results
6.2 µg/mL,6.2 µg/mL,6.2 µg/mL,6.2 µg/mL,6.2 µg/mL,3.1 µg/mL,6.2 µg/mL,6.2 µg/mL,25 µg/mL,COc1ccc(CC(=O)[N-]c2c([N+]#N)c(C)nn2C)cc1,inhibition at 3.1 µg/mL (Staphylococcus aureus [18]): 45.7%; inhibition at 3.1 µg/mL (Staphylococcus aureus [19]): 38%; inhibition at 3.1 µg/mL (Staphylococcus aureus [20]): 25%
25 µg/mL,25 µg/mL,6.2 µg/mL,12.5 µg/mL,12.5 µg/mL,6.2 µg/mL,3.1 µg/mL,1.5 µg/mL,50 µg/mL,Cc1nn(C)c([N-]C(=O)Cc2ccc(Cl)cc2)c1[N+]#N,–
3.1 µg/mL,6.2 µg/mL,3.1 µg/mL,6.2 µg/mL,6.2 µg/mL,3.1 µg/mL,3.1 µg/mL,1.5 µg/mL,1.5 µg/mL,Cc1nn(C)c([N-]C(=O)Cc2ccccc2)c1[N+]#N,inhibition (Staphylococcus aureus [18]): inactive; inhibition at 3.1 µg/mL (Staphylococcus aureus [19]): 45.7%; inhibition (Staphylococcus aureus [20]): inactive
6.2 µg/mL,6.2 µg/mL,6.2 µg/mL,3.1 µg/mL,3.1 µg/mL,> 100 µg/mL,100 µg/mL,3.1 µg/mL,3.1 µg/mL,Cc1nn(C)c([N-]C(=O)Nc2ccc([N+](=O)[O-])cc2)c1[N+]#N,–
6.2 µg/mL,6.2 µg/mL,25 µg/mL,12.5 µg/mL,25 µg/mL,6.2 µg/mL,12.5 µg/mL,6.2 µg/mL,3.1 µg/mL,Cc1nn(C)c([N-]C(=O)Nc2ccc(Cl)cc2)c1[N+]#N,–
> 50 µg/mL,> 50 µg/mL,> 50 µg/mL,> 50 µg/mL,> 50 µg/mL,> 50 µg/mL,> 50 µg/mL,> 50 µg/mL,> 50 µg/mL,COc1ccc(NC(=O)[N-]c2c([N+]#N)c(C)nn2C)c([N+](=O)[O-])c1,–
